Active and inactive are the calls of the source. The calls are words filed in the database; no cut-off is given here.
Key:
Type in all cases: functional, cell-based
L1210 = test: In vitro antiproliferative activity against murine lymphocytic L1210 leukemia cell line; settings: Mus musculus
How it was run: (§1)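 Exponentially growing cells in RPMI 1640 with 10% FCS, 2 mM L-glutamine, […] and penicillin/streptomycin. Exposed to increasing drug concentrations, diluted from a 1 mg/mL DMSO stock. Cell number per mL was counted by Coulter counter after 48 h, using duplicate cultures per concentration and at least three repeats. IC50 = 50% growth inhibition versus untreated controls, reported as mean ± SE.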

K562 = test: In vitro antiproliferative against human chronic myelogenous K562 cell line; how it was run: as §1
HL-60 [1] = test: DNA fragmentation in HL60 cells by ethidium bromide staining at 1 uM for 12 hrs; settings: Homo sapiens
HL-60 [2] = test: PARP hydrolysis in HL60 cells by an immunoblot assay; settings: Homo sapiens
How it was run: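 HL-60 cell lysates, equal protein per lane, were run on SDS-PAGE and blotted with an anti-PARP monoclonal antibody to detect PARP cleavage. Etoposide was the positive control.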

HL-60 [3] = test: Cytochrome c release in HL60 cells by immunoblotting at 1 uM; settings: Homo sapiens
How it was run: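 HL-60 cells treated with 1 or 3 µM compound and harvested at 12 h. Cytosolic lysates were immunoblotted with anti-cytochrome c antibody, looking for the 15 kDa band. β-actin served as loading control.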

HL-60 [4] = test: Condensation of chromatin in HL60 cells at 1 uM for 12 hrs; settings: Homo sapiens
How it was run: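 HL-60 cells exposed to 1 µM compound for 12 h, then DNA stained with Hoechst 33258. Chromatin condensation and apoptotic bodies were examined by fluorescence microscopy. Apoptotic nuclei were counted quantitatively in triplicate, and the experiment was repeated once.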

HL-60 [5] = test: In vitro antiproliferative activity against human HL60 myeloid leukemia cell line by MTT assay
PBMC = test: In vitro antiproliferative activity against human PBM cell line by MTT assay
How it was run: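 PBMCs isolated from anticoagulant-treated blood of healthy human donors. Cells were cultured with or without compound for 24 h, and growth was read by MTT dye-reduction assay. IC50 taken from dose-response curves of at least two independent experiments, each in triplicate determinations, as mean ± SE.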

IC50 (L1210) [nM] | IC50 (K562) [nM] | IC50 (HL-60 [5]) [nM] | SMILES | Activity (HL-60 [1]) | Activity (HL-60 [2]) | Activity (HL-60 [3]) | Activity (HL-60 [4]) | IC50 (PBMC) [nM]
> 10000 | > 10000 |  | C=C1CC(COc2cc(C(=O)O)n(C)n2)(c2ccc(Cl)cc2)OC1=O (configuration not stated) |  |  |  |  | 
280 | 360 |  | C=C(Br)C(=O)Nc1ccc2c(c1)cc(C(=O)NCCNC(=O)c1cc(OCC3(c4ccc(-c5ccccc5)cc4)CC(=C)C(=O)O3)nn1C)n2C (configuration not stated) |  |  |  |  | 
840 | 1020 |  | C=C(Br)C(=O)Nc1ccc2sc(C(=O)NCCNC(=O)c3cc(OCC4(C)CC(=C)C(=O)O4)nn3C)cc2c1 (configuration not stated) |  |  |  |  | 
270 | 410 |  | C=C(Br)C(=O)Nc1ccc2oc(C(=O)NCCNC(=O)c3cc(OCC4(c5ccc(-c6ccccc6)cc5)CC(=C)C(=O)O4)nn3C)cc2c1 (configuration not stated) |  |  |  |  | 
850 | 630 |  | C=C(Br)C(=O)Nc1ccc2[nH]c(C(=O)NCCNC(=O)c3cc(OCC4(c5ccccc5)CC(=C)C(=O)O4)nn3C)cc2c1 (configuration not stated) |  |  |  |  | 
550 | 710 |  | C=C(Br)C(=O)Nc1ccc2oc(C(=O)NCCNC(=O)c3cc(OCC4(c5ccc(Cl)cc5)CC(=C)C(=O)O4)nn3C)cc2c1 (configuration not stated) |  |  |  |  | 
50 | 80 | 110 | C=C(Br)C(=O)Nc1ccc2c(c1)cc(C(=O)NCCNC(=O)c1cc(OCC3(c4ccccc4)CC(=C)C(=O)O3)nn1C)n2C (configuration not stated) | Active | Active | Active | Active | 2520
> 10000 | > 10000 |  | C=C1CC(COc2cc(C(=O)O)n(C)n2)(c2ccc(-c3ccccc3)cc2)OC1=O (configuration not stated) |  |  |  |  | 
2070 | 3370 |  | C=C(Br)C(=O)Nc1ccc2c(c1)cc(C(=O)O)n2C |  |  |  |  | 
4500 | 5000 |  | C=C(Br)C(=O)Nc1ccc2sc(C(=O)O)cc2c1 |  |  |  |  | 
> 10000 | > 10000 |  | C=C1CC(C)(COc2cc(C(=O)O)n(C)n2)OC1=O (configuration not stated) |  |  |  |  | 
290 | 380 | 360 | C=C(Br)C(=O)Nc1ccc2sc(C(=O)NCCNC(=O)c3cc(OCC4(c5ccc(-c6ccccc6)cc5)CC(=C)C(=O)O4)nn3C)cc2c1 (configuration not stated) | Active | Active | Active | Active | 8610
4300 | 5600 |  | C=C(Br)C(=O)Nc1ccc2[nH]c(C(=O)O)cc2c1 |  |  |  |  | 
360 | 480 |  | C=C(Br)C(=O)Nc1ccc2[nH]c(C(=O)NCCNC(=O)c3cc(OCC4(c5ccc(-c6ccccc6)cc5)CC(=C)C(=O)O4)nn3C)cc2c1 (configuration not stated) |  |  |  |  | 
> 10000 | > 10000 |  | C=C1CC(COc2cc(C(=O)O)n(C)n2)(c2ccccc2)OC1=O (configuration not stated) |  |  |  |  | 
290 | 270 |  | C=C(Br)C(=O)Nc1ccc2sc(C(=O)NCCNC(=O)c3cc(OCC4(c5ccccc5)CC(=C)C(=O)O4)nn3C)cc2c1 (configuration not stated) |  |  |  |  | 
260 | 410 | 290 | C=C(Br)C(=O)Nc1ccc2sc(C(=O)NCCNC(=O)c3cc(OCC4(c5ccc(Cl)cc5)CC(=C)C(=O)O4)nn3C)cc2c1 (configuration not stated) | Active | Active | Active | Active | 6820
2950 | 7250 |  | C=C(Br)C(=O)Nc1ccc2oc(C(=O)O)cc2c1 |  |  |  |  | 
310 | 420 | 270 | C=C(Br)C(=O)Nc1ccc2oc(C(=O)NCCNC(=O)c3cc(OCC4(c5ccccc5)CC(=C)C(=O)O4)nn3C)cc2c1 (configuration not stated) | Active | Active | Active | Active | 5440

From ChEMBL document CHEMBL1141193, “Design, synthesis, and biological evaluation of hybrid molecules containing alpha-methylene-gamma-butyrolactones and alpha-bromoacryloyl moieties” (J Med Chem, 2005)
